Measured values reported in ChEMBL document CHEMBL1122696, “Synthesis and antiviral/antitumor activities of certain pyrazolo[3,4-d]pyrimidine-4(5H)-selone nucleosides and related compounds” (J Med Chem, 1984).
pEC50, pIC50: −log10 of the molar value. Active and inactive are the calls of the source. The rule behind the calls is not given here.

How the values were obtained:
[1] = Toxic level of the compound; None; format: ADME
[2] = system: Human alphaherpesvirus 2; assay: In vitro antiviral activity against Herpes simplex type 2 virus; format: functional; settings: read-out: ED50 (the source's name)
[3] = system: L1210; assay: In vitro antitumor activity against L1210 leukemia cells; b = Inactive at 10e-4 M; format: functional, cell-based; settings: Mus musculus
Summary of the method: (§1)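 L1210 and P388 cells kept in RPMI-1640 with 10% heat-inactivated fetal calf serum. Seeded in tubes at 5×10^4 cells/mL and grown 48 h at 37 °C with compound at 4-5 log doses. Growth counted by Coulter counter and expressed as % of untreated control tubes. ID50 is the dose giving 50% growth inhibition.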

[4] = system: Measles morbillivirus; assay: In vitro antiviral activity against measles virus; format: functional; settings: read-out: ED50 (the source's name)
[5] = system: P388; assay: In vitro antitumor activity against P388 leukemia cells; b = Inactive at 10e-4 M; format: functional, cell-based; settings: Mus musculus; summary of the method: as §1
[6] = system: Human respirovirus 3; assay: In vitro antiviral activity against parainfluenza type (para 3) virus; format: functional; settings: read-out: ED50 (the source's name)
[7] = Toxic level of the compound; format: ADME
Summary of the method: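 HeLa and Vero cells grown overnight to near confluency, then exposed to compound at 100 or 1000 μg/mL for 24-72 h in quadruplicate wells. Cells trypsinized, serially diluted and replated, then grown 3-5 days drug-free. Crystal violet-stained colonies counted. Survival expressed as relative plating efficiency versus untreated controls.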

[8] = system: L1210; assay: In vitro antitumor activity against L1210 leukemia cells; format: functional; settings: Mus musculus, read-out: ID50 (the source's name)
Summary of the method: (§2)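 L1210 or P388 cells kept in RPMI-1640 with 10% heat-inactivated fetal calf serum, seeded at 5×10^4 cells/mL in tubes. Grown with compound at 4-5 log doses for 48 h at 37 °C. Growth read by Coulter cell count as % of untreated control tubes. ID50 = dose giving 50% growth inhibition.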

[9] = system: P388; assay: In vitro antitumor activity against P388 leukemia cells; format: functional; settings: Mus musculus, read-out: ID50 (the source's name); summary of the method: as §2
[10] = system: Vaccinia virus; assay: In vitro antiviral activity against Vaccinia virus; format: functional; settings: Orthopoxvirus vaccinia; read-out: ED50 (the source's name)

Structure (SMILES) | Toxic level [1] | pEC50 [2] | ID50 [3] | pEC50 [4] | ID50 [5] | pEC50 [6] | Toxic level [7] | pIC50 [8] | pIC50 [9] | pEC50 [10]
OC[C@H]1OC(n2ncc3c(S)ncnc32)[C@H](O)[C@@H]1O (stereo partly drawn) | Not Active | 3.80 | Inactive at 10^-4M | 4.92 | Inactive at 10^-4M | < 2.30 | – | – | – | –
OC[C@H]1OC(n2ncc3c([SeH])ncnc32)[C@H](O)[C@@H]1O (stereo partly drawn) | – | 5.30 | – | 5.92 | – | < 2.30 | 160 µM | 5.60 | 5.57 | 5.02
Cc1nc([SeH])c2cnn(C3O[C@H](CO)[C@@H](O)[C@H]3O)c2n1 (stereo partly drawn) | – | 5.30 | – | 5.89 | – | 4.89 | 500 µM | 5.51 | 5.51 | 4.80
Cc1nc2c(cnn2C2O[C@H](CO)[C@@H](O)[C@H]2O)c(=O)[nH]1 (stereo partly drawn) | – | 4.30 | Inactive at 10^-4M | 4.92 | Inactive at 10^-4M | < 2.30 | 5000 µM | – | – | 2.80
Cc1nc(N)c2cnn(C3O[C@H](CO)[C@@H](O)[C@H]3O)c2n1 (stereo partly drawn) | Not Active | 4.46 | Inactive at 10^-4M | 4.92 | Inactive at 10^-4M | < 2.30 | – | – | – | 2.30
OC[C@H]1OC(n2nc(Br)c3c([SeH])ncnc32)[C@H](O)[C@@H]1O (stereo partly drawn) | – | 5.05 | – | 5.89 | – | < 2.30 | 50 µM | 5.57 | 5.64 | 5.30
Cc1nc(S)c2cnn(C3O[C@H](CO)[C@@H](O)[C@H]3O)c2n1 (stereo partly drawn) | – | 3.49 | Inactive at 10^-4M | 8.85 | Inactive at 10^-4M | < 2.30 | 5000 µM | – | – | 2.92
